The text below walks through data of ChEMBL document CHEMBL3297702, “Improving photodynamic inactivation of bacteria in dentistry: highly effective and fast killing of oral key pathogens with novel tooth-colored type-II photosensitizers” (J Med Chem, 2014).

The source made the active and inactive calls. The calls are words filed in the database; no cut-off is given here. Where only a bound is given, the exact number is not on record here.

Data set [1] deals with Aggregatibacter actinomycetemcomitans. Kind of data set: Photodynamic inactivation of Aggregatibacter actinomycetemcomitans ATCC 43718 assessed as reduction of log10 CFU at 5 uM incubated prior to irradiation with 50 j/cm'2 for 40 secs measured after 48 hrs by agar plating method (reference value: <1 no unit). The data set is classed as functional, Y4. In a few lines:
(§1)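 A. actinomycetemcomitans ATCC 43718 cultured overnight in BHI broth under anaerobic conditions, 37 °C with shaking. Stationary-phase cells were spun down, taken up in PBS to 10^7–10^8/mL, and combined 1:1 with PS (final 0–250 µM) or water. After 10 s they were irradiated at 1260 ± 50 mW/cm2 or kept dark. Serial dilutions went onto BHI agar, incubated anaerobically at 37 °C for 48 h, and CFU were scored. Results are medians from 3 experiments × triplicate versus untreated controls.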

Data set [2] has the same test system. In words: Photodynamic inactivation of Aggregatibacter actinomycetemcomitans ATCC 43718 assessed as reduction of log10 CFU at 100 uM incubated prior to irradiation with 150 j/cm'2 for 120 secs measured after 48 hrs by agar plating method relative to control. It is filed as functional, Y4. The gist of the method: as §1
Data set [3] concerns Actinomyces naeslundii. Kind of data set: Photodynamic inactivation of Actinomyces naeslundii T14V assessed as reduction of log10 CFU at 1 to 250 uM preincubated for 10 secs followed by irradiation with 50 j/cm'2 for 40 secs measured after 48 hrs by agar plating method. It is filed as functional, organism-based. The gist of the method: (§2)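 A. naeslundii T14V grown overnight at 37 °C, shaken, aerobically in BHI broth. Harvested at stationary phase, resuspended in PBS to 10^7–10^8 bacteria/mL (OD600). Mixed 1:1 with PS (final 0–250 µM) or water, 10 s incubation, then blue photopolymerizer light (1260 ± 50 mW/cm2) or dark. Tenfold dilutions plated on blood agar, aerobic 37 °C 48 h, CFU counted; medians of three independent experiments in triplicate.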

Data set [4] concerns Streptococcus mutans. In words: Photodynamic inactivation of Streptococcus mutans ATCC 25175 assessed as reduction of log10 CFU at 10 uM incubated prior to irradiation with 150 j/cm'2 for 120 secs measured after 48 hrs by agar plating method (reference value: <1 no unit). It is filed as functional.
In data set [5] the test system is Streptococcus mutans. Kind of data set: Photodynamic inactivation of Streptococcus mutans ATCC 25175 assessed as reduction of log10 CFU at 1 to 250 uM preincubated for 10 secs followed by irradiation with 150 j/cm'2 for 120 secs measured after 48 hrs by agar plating method. The data set is classed as functional.
Data set [6] has as its system Actinomyces naeslundii. Kind of data set: Photodynamic inactivation of Actinomyces naeslundii T14V assessed as reduction of log10 CFU at 100 uM incubated prior to irradiation with 50 j/cm'2 for 40 secs measured after 48 hrs by agar plating method (reference value: <1 no unit). The data set is classed as functional. In a few lines: as §2
Data set [7] has as its system Actinomyces naeslundii. In words: Photodynamic inactivation of Actinomyces naeslundii T14V assessed as reduction of log10 CFU at 1 to 250 uM preincubated for 10 secs followed by irradiation with 150 j/cm'2 for 120 secs measured after 48 hrs by agar plating method. It is filed as functional, organism-based. The gist of the method:
as §2

Data set [8] deals with Aggregatibacter actinomycetemcomitans. In words: Photodynamic inactivation of Aggregatibacter actinomycetemcomitans ATCC 43718 assessed as reduction of log10 CFU at 10 uM incubated prior to irradiation with 150 j/cm'2 for 120 secs measured after 48 hrs by agar plating method relative to control. The data set is classed as functional, Y4. In a few lines:
as §1

Data set [9] has the same test system. Kind of data set: Photodynamic inactivation of Aggregatibacter actinomycetemcomitans ATCC 43718 assessed as reduction of log10 CFU at 1 uM incubated prior to irradiation with 50 j/cm'2 for 40 secs measured after 48 hrs by agar plating method (reference value: <1 no unit). It is filed as functional, Y4. In a few lines: as §1
Data set [10] relates to Actinomyces naeslundii. In words: Photodynamic inactivation of Actinomyces naeslundii T14V assessed as reduction of log10 CFU at 1 uM incubated prior to irradiation with 50 j/cm'2 for 40 secs measured after 48 hrs by agar plating method (reference value: <1 no unit). It is filed as functional. In a few lines:
as §2

The test system of data set [11] is Actinomyces naeslundii. Kind of data set: Photodynamic inactivation of Actinomyces naeslundii T14V assessed as reduction of log10 CFU at 10 uM incubated prior to irradiation with 25 j/cm'2 for 20 secs measured after 48 hrs by agar plating method (reference value: <1 no unit). It is filed as functional. In a few lines:
as §2

The subject of data set [12] is Actinomyces naeslundii. Kind of data set: Photodynamic inactivation of Actinomyces naeslundii T14V assessed as reduction of log10 CFU at 1 uM incubated prior to irradiation with 25 j/cm'2 for 20 secs measured after 48 hrs by agar plating method (reference value: <1 no unit). It is filed as functional. In a few lines:
as §2

For data set [13], the system named is Enterococcus faecalis. Kind of data set: Photodynamic inactivation of Enterococcus faecalis ATCC 29212 assessed as reduction of log10 CFU at 1 to 250 uM preincubated for 10 secs followed by irradiation with 150 j/cm'2 for 120 secs measured after 24 hrs by agar plating method. It is filed as functional, organism-based. In a few lines: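 E. faecalis ATCC 29212, aerobic overnight BHI culture at 37 °C, was harvested at stationary phase and suspended in PBS at 10^7–10^8 bacteria/mL. It was mixed 1:1 with PS to 0–250 µM final, held 10 s, then illuminated (1260 ± 50 mW/cm2) or kept dark. Dilutions were plated on Mueller-Hinton agar, aerobic 37 °C 24 h, CFU counted. Medians of three independent triplicate experiments, referred to untreated controls.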

The subject of data set [14] is Streptococcus mutans. Kind of data set: Photodynamic inactivation of Streptococcus mutans ATCC 25175 assessed as reduction of log10 CFU at 1 to 250 uM preincubated for 10 secs followed by irradiation with 25 j/cm'2 for 20 secs measured after 48 hrs by agar plating method. It is filed as functional.
Data set [15] deals with Streptococcus mutans. Kind of data set: Photodynamic inactivation of Streptococcus mutans ATCC 25175 assessed as reduction of log10 CFU at 1 uM incubated prior to irradiation with 50 j/cm'2 for 40 secs measured after 48 hrs by agar plating method (reference value: <1 no unit). It is filed as functional.
Data set [16] deals with Actinomyces naeslundii. In words: Photodynamic inactivation of Actinomyces naeslundii T14V assessed as reduction of log10 CFU at 5 uM incubated prior to irradiation with 25 j/cm'2 for 20 secs measured after 48 hrs by agar plating method (reference value: <1 no unit). It is filed as functional. In a few lines: as §2
The test system of data set [17] is Actinomyces naeslundii. In words: Photodynamic inactivation of Actinomyces naeslundii T14V assessed as reduction of log10 CFU at 1 uM incubated prior to irradiation with 150 j/cm'2 for 120 secs measured after 48 hrs by agar plating method (reference value: <1 no unit). The data set is classed as functional. In a few lines:
as §2

In data set [18] the test system is Streptococcus mutans. Kind of data set: Photodynamic inactivation of Streptococcus mutans ATCC 25175 assessed as reduction of log10 CFU at 5 uM incubated prior to irradiation with 50 j/cm'2 for 40 secs measured after 48 hrs by agar plating method (reference value: <1 no unit). It is filed as functional.
The test system of data set [19] is Enterococcus faecalis. Kind of data set: Toxicity in Enterococcus faecalis ATCC 29212 assessed as reduction of log10 CFU at 1 to 250 uM incubated for 10 secs under dark condition measured after 24 hrs by agar plating method. It is filed as organism-based. Conditions: in vivo. The gist of the method: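 Dark controls. Overnight BHI cultures (EF, SM, AN aerobic; AA anaerobic; 37 °C) were washed into PBS at 10^7–10^8 cells/mL. They were mixed 1:1 with photosensitizer at final 0–250 µM and incubated 10 s, 7.5 min or 15 min, then kept in the dark for 20, 40 or 120 s. Tenfold dilutions were plated: EF on Mueller-Hinton agar, aerobic 24 h; SM on BHI agar, aerobic 48 h; AN on blood agar, aerobic 48 h; AA on BHI agar, anaerobic 48 h; all at 37 °C. CFU were compared with untreated controls; medians of three independent experiments in triplicate.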

Turning to `O=C1C(C[n+]2ccccc2)=Cc2cccc3cccc1c23.[Cl-]`, the log10cfu in [1] is more than 6; in [2], more than 6; with Streptococcus mutans [4], more than 6; in the data set on Actinomyces naeslundii [6] it was more than 5; in data set [8], more than 6; in data set [9] it was less than 3. Besides, the log10cfu was less than 1 in the data set with Actinomyces naeslundii [10]; more than 5 with Actinomyces naeslundii [11]; less than 1 in the data set on Actinomyces naeslundii [12]; less than 1 with Streptococcus mutans [15]; less than 3 in the data set on Actinomyces naeslundii [16]; less than 5 in the data set on Actinomyces naeslundii [17]. Besides, the log10cfu in the data set with Streptococcus mutans [18] is reported as less than 3. Besides, the outcome in the data set on Actinomyces naeslundii [3], with Streptococcus mutans [5], with Actinomyces naeslundii [7], with Enterococcus faecalis [13] and in the data set on Streptococcus mutans [14] was Active.

As for `C[N+](C)(CCO)CC1=Cc2cccc3cccc(c23)C1=O.[Cl-]`, the log10cfu in data set [1] was less than 3; in [2], more than 6; with Streptococcus mutans [4] it was more than 6; in the data set on Actinomyces naeslundii [6] it was more than 5; in data set [8] it was more than 6; in [9] it was less than 3. In addition, the log10cfu is given as less than 1 in the data set on Actinomyces naeslundii [10]; less than 3 with Actinomyces naeslundii [11]; less than 1 in the data set on Actinomyces naeslundii [12]; less than 1 in the data set with Streptococcus mutans [15]; less than 1 in the data set on Actinomyces naeslundii [16]; less than 1 with Actinomyces naeslundii [17]. Besides, in the data set with Streptococcus mutans [18], the log10cfu is listed as less than 1. For the same molecule, in the data set with Enterococcus faecalis [19], the Activity result is on record as “Non-toxic”.

Consider `C[N+](C)(C)CC1=Cc2cccc3cccc(c23)C1=O.[Cl-]`, for which the outcome in the data set with Actinomyces naeslundii [3], in the data set on Streptococcus mutans [5], in the data set with Actinomyces naeslundii [7], in the data set on Enterococcus faecalis [13] and in the data set on Streptococcus mutans [14] was Active. Moreover, the Activity entry in the data set on Enterococcus faecalis [19] was “Non-toxic”.
